Experimental data reported in ChEMBL document CHEMBL1833943, “Synthesis and structure-activity relationships of varied ether linker analogues of the antitubercular drug (6S)-2-nitro-6-{[4-(trifluoromethoxy)benzyl]oxy}-6,7-dihydro-5h-imidazo[2,1-b][1,3]oxazine (PA-824)” (J Med Chem, 2011).
≈ marks a conversion by molar mass, not a printed value.

Legend:
[1] = Metabolic stability in human liver microsomes at 1 uM measured as compound remaining after 1 hr by LC/MS/MS analysis; type: ADME, Microsome; conditions: read-out: Stability
[2] = Metabolic stability in CD1 mouse liver microsomes at 1 uM measured as compound remaining after 1 hr by LC/MS/MS analysis; type: ADME, Microsome; conditions: read-out: Stability
[3] = test system: Mycobacterium tuberculosis; test: Antituberculosis activity against Mycobacterium tuberculosis H37Rv under aerobic conditions by microplate alamar blue assay; type: functional
[4] = test system: Mycobacterium tuberculosis; test: Antituberculosis activity against Mycobacterium tuberculosis H37Rv under anaerobic conditions by fluorescence based low-oxygen-recovery assay; type: functional
[5] = Aqueous solubility of the compound in water at pH 7 by HPLC analysis; type: physicochemical
Outline: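 Solubility measured in water at pH 7 and 20 °C, quantified by HPLC.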

[6] = test system: Mycobacterium tuberculosis; test: Antituberculosis activity against Mycobacterium tuberculosis H37Rv infected in BALB/c mouse acute infection model assessed as fold reduction in bacterial CFU in lungs at 100 mg/kg, po administered for 5 days a week for 3 weeks beginning on day 11 postinfection relative to PA-824; type: functional
Outline: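 Mice with acute M. tb infection dosed orally at 100 mg/kg daily, 5 days each week, standard 3 week assay. Lung CFUs counted. Value is the fold CFU decrease for the compound divided by the fold CFU decrease for the internal reference standard run in the same experiment.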

[7] = Stability of the compound in antimycobacterial activity assay condition assessed as parent compound level; type: ADME
[8] = AUC (0 to infinity) in plasma of CD1 mouse at 40 mg/kg, po; type: ADME, organism-based; design: time infinity, dose 40 mg/kg, route oral
Outline: (§1)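 Mice given a single oral dose of 40 mg/kg; drug levels followed over time in plasma and lung tissue to derive half-life, Cmax and AUC for each matrix.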

[9] = Half life in the lung of CD1 mouse at 40 mg/kg, po; type: ADME, organism-based; design: dose 40 mg/kg, route oral; outline: as §1
[10] = Half life in plasma of CD1 mouse at 40 mg/kg, po; type: ADME, organism-based; design: dose 40 mg/kg, route oral
[11] = Cmax in lung of CD1 mouse at 40 mg/kg, po; type: ADME, organism-based; design: dose 40 mg/kg, route oral; outline: as §1
[12] = Ratio of AUC (0 to infinity) in lung of CD1 mouse to AUC (0 to infinity) in plasma of CD1 mouse at 40 mg/kg, po; type: ADME, organism-based; design: dose 40 mg/kg, route oral; conditions: read-out: Ratio AUC
[13] = Cmax in plasma of CD1 mouse at 40 mg/kg, po; type: ADME, organism-based; design: dose 40 mg/kg, route oral; outline: as §1
[14] = AUC (0 to infinity) in lung of CD1 mouse at 40 mg/kg, po; type: ADME, organism-based; design: time infinity, dose 40 mg/kg, route oral; outline: as §1

SMILES	MIC [3]	MIC [4]	solubility [5]	also measured
O=[N+]([O-])c1cn2c(n1)OC[C@@H](OCc1ccc(OCc3ccccc3)cc1)C2	0.025 µM (≈ 0.00953 µg/mL)	1.3 µM (≈ 0.496 µg/mL)	0.76 µg/mL (≈ 1.99 µM)	remaining at 1 h, 1 µM [1]: 59%; remaining at 1 h, 1 µM [2]: 44%
O=[N+]([O-])c1cn2c(n1)OC[C@@H](OCc1ccc(C(F)(F)F)cn1)C2	1.5 µM (≈ 0.516 µg/mL)	22 µM (≈ 7.57 µg/mL)	188 µg/mL (≈ 546 µM)	–
O=[N+]([O-])c1cn2c(n1)OC[C@@H](OCc1ccc(C(F)(F)F)nc1)C2	3 µM (≈ 1.03 µg/mL)	50 µM (≈ 17.2 µg/mL)	68 µg/mL (≈ 198 µM)	–
O=[N+]([O-])c1cn2c(n1)OC[C@@H](OCCCc1ccc(OC(F)(F)F)cc1)C2	0.22 µM (≈ 0.0852 µg/mL)	3.2 µM (≈ 1.24 µg/mL)	11 µg/mL (≈ 28.4 µM)	–
O=[N+]([O-])c1cn2c(n1)OC[C@@H](OCCCc1ccc(C(F)(F)F)nc1)C2	0.51 µM (≈ 0.19 µg/mL)	12 µM (≈ 4.47 µg/mL)	168 µg/mL (≈ 451 µM)	–
O=[N+]([O-])c1cn2c(n1)OC[C@@H](OCCOc1ccc(OC(F)(F)F)cc1)C2	0.04 µM (≈ 0.0156 µg/mL)	5.1 µM (≈ 1.99 µg/mL)	50 µg/mL (≈ 128 µM)	fold change (FC) [6]: 1.3; remaining at 1 h, 1 µM [1]: 85%; remaining at 1 h, 1 µM [2]: 66%
O=[N+]([O-])c1cn2c(n1)OC[C@@H](OCCOc1ccc(C(F)(F)F)cn1)C2	0.38 µM (≈ 0.142 µg/mL)	26 µM (≈ 9.73 µg/mL)	42 µg/mL (≈ 112 µM)	–
O=[N+]([O-])c1cn2c(n1)OC[C@@H](OCCOc1ccc(C(F)(F)F)nc1)C2	0.79 µM (≈ 0.296 µg/mL)	59 µM (≈ 22.1 µg/mL)	58 µg/mL (≈ 155 µM)	–
O=[N+]([O-])c1cn2c(n1)OC[C@@H](OC/C=C/c1ccc(OC(F)(F)F)cc1)C2	0.05 µM (≈ 0.0193 µg/mL)	4.3 µM (≈ 1.66 µg/mL)	1.5 µg/mL (≈ 3.89 µM)	remaining at 1 h, 1 µM [1]: 99%; remaining at 1 h, 1 µM [2]: 71%
O=[N+]([O-])c1cn2c(n1)OC[C@@H](OC/C=C/c1ccc(OCc3ccccc3)cc1)C2	0.16 µM (≈ 0.0652 µg/mL)	1.3 µM (≈ 0.53 µg/mL)	0.06 µg/mL (≈ 0.147 µM)	Stability [7]: < 50%
O=[N+]([O-])c1cn2c(n1)OC[C@@H](OC/C=C/c1ccc(C(F)(F)F)cn1)C2	0.043 µM (≈ 0.0159 µg/mL)	3.8 µM (≈ 1.41 µg/mL)	29 µg/mL (≈ 78.3 µM)	–
O=[N+]([O-])c1cn2c(n1)OC[C@@H](OC/C=C/c1ccc(C(F)(F)F)nc1)C2	0.15 µM (≈ 0.0555 µg/mL)	21 µM (≈ 7.78 µg/mL)	45 µg/mL (≈ 122 µM)	–
O=[N+]([O-])c1cn2c(n1)OC[C@@H](OCC#Cc1ccc(OC(F)(F)F)cc1)C2	0.12 µM (≈ 0.046 µg/mL)	3.4 µM (≈ 1.3 µg/mL)	0.77 µg/mL (≈ 2.01 µM)	Stability [7]: < 50%
O=[N+]([O-])c1cn2c(n1)OC[C@@H](OCC#Cc1ccc(OCc3ccccc3)cc1)C2	0.09 µM (≈ 0.0365 µg/mL)	3.5 µM (≈ 1.42 µg/mL)	0.43 µg/mL (≈ 1.06 µM)	Stability [7]: < 50%
O=[N+]([O-])c1cn2c(n1)OC[C@@H](OCC#Cc1ccc(C(F)(F)F)cn1)C2	0.12 µM (≈ 0.0442 µg/mL)	3.3 µM (≈ 1.22 µg/mL)	8.4 µg/mL (≈ 22.8 µM)	–
O=[N+]([O-])c1cn2c(n1)OC[C@@H](OCC#Cc1ccc(C(F)(F)F)nc1)C2	0.18 µM (≈ 0.0663 µg/mL)	8.9 µM (≈ 3.28 µg/mL)	11 µg/mL (≈ 29.9 µM)	–
O=[N+]([O-])c1cn2c(n1)OC[C@@H](OCCCC#Cc1ccc(OC(F)(F)F)cc1)C2	0.05 µM (≈ 0.0206 µg/mL)	1.9 µM (≈ 0.782 µg/mL)	0.09 µg/mL (≈ 0.219 µM)	AUC(0-inf) [8]: 12600 ng·h/mL; Stability [7]: < 50%; fold change (FC) [6]: 4.9; remaining at 1 h, 1 µM [1]: 69%; remaining at 1 h, 1 µM [2]: 24%; half-life [9]: 1.4 h; half-life [10]: 1.6 h; Cmax [11]: 2720 ng/mL; Kp [12]: 0.6; Cmax [13]: 2540 ng/mL; AUC(0-inf) [14]: 7570 ng·h/mL
O=[N+]([O-])c1cn2c(n1)OC[C@@H](OCCCC#Cc1ccc(C(F)(F)F)cn1)C2	0.19 µM (≈ 0.0753 µg/mL)	3.5 µM (≈ 1.39 µg/mL)	28 µg/mL (≈ 70.6 µM)	–
